How the values were obtained:
[1] = target: T1, 5-hydroxytryptamine receptor 1A (Homo sapiens, UniProt P08908); assay: In vitro effective concentration required to inhibit forskolin-stimulated cAMP levels in HA7 cells expressing human 5-HT1A receptor; format: functional, cell-based
T1 sequence (P08908 whole entry): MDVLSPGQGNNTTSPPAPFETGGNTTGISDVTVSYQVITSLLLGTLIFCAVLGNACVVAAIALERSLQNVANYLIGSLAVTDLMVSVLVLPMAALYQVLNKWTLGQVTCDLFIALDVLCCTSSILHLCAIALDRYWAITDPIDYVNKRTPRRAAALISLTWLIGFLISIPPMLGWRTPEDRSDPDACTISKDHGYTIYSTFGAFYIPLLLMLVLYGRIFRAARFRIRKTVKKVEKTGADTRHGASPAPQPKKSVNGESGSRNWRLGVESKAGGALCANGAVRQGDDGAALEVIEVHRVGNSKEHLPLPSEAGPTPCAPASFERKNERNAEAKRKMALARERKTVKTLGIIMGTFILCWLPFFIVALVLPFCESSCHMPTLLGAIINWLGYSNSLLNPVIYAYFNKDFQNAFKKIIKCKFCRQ
Procedure, shortened: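 HeLa HA7 cells stably expressing human 5-HT1A, at 80–90% confluency, antibiotic-free for 24 h. Preincubated 10 min at RT in DMEM/10 mM Hepes, then drug at 0.1 nM–100 µM with 100 µM forskolin and 100 µM IBMX for 10 min at RT. Stopped with 0.1 N HCl; cAMP by radioimmunoassay as % of forskolin control; pEC50.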

[2] = target: T2, 5-hydroxytryptamine receptor 1A (Rattus norvegicus, UniProt P19327); assay: Binding affinity towards 5-hydroxytryptamine 1A receptor in rat cortex using [3H]8-OH-DPAT as a radioligand
T2 sequence (P19327 whole entry): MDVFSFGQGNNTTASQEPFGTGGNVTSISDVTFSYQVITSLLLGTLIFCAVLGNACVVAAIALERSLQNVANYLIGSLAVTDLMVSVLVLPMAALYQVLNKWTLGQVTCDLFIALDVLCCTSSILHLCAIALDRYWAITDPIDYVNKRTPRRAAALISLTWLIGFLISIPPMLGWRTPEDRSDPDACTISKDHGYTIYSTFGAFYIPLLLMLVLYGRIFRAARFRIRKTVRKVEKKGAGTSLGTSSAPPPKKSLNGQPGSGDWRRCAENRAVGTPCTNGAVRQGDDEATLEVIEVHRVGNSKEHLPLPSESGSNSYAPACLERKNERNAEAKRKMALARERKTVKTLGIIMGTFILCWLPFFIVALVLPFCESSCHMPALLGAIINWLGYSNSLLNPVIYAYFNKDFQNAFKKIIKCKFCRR
Procedure, shortened: (§1)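 Rat tissue membranes, competition against radioligand at 23 °C. Nonspecific binding: 5-HT for 5-HT1A (30 min), (+)-butaclamol for D2 (60 min), phentolamine for α1 (30 min). Tris HCl 50 mM pH 7.4 buffers. Filtration through glass-fibre filters, then scintillation counting. Run in triplicate; IC50 by nonlinear regression; Ki by Cheng–Prusoff; mean pKi of three determinations.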

[3] = target: T3, Adrenergic receptor alpha-1 (Rattus norvegicus, UniProt P15823+P23944+P43140); assay: Binding affinity towards Alpha-1 adrenergic receptor using prazosin as a radioligand in rat cortex; procedure, shortened: as §1
T3 sequence (P15823 whole entry): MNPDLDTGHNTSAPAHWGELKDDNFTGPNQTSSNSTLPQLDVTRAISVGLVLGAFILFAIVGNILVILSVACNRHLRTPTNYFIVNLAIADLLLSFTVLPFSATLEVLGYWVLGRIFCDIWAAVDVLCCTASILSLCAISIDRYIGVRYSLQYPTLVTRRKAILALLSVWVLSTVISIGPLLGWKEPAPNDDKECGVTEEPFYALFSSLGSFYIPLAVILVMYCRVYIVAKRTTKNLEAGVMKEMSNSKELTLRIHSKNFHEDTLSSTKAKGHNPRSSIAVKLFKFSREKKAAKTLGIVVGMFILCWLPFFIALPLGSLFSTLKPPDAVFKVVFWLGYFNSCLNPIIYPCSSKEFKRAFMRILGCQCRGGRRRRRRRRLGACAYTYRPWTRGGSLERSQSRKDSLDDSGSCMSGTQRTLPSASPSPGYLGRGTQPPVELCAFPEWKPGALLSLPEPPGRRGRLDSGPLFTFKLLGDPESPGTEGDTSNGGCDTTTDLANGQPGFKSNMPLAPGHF
T3 sequence (P23944 whole entry): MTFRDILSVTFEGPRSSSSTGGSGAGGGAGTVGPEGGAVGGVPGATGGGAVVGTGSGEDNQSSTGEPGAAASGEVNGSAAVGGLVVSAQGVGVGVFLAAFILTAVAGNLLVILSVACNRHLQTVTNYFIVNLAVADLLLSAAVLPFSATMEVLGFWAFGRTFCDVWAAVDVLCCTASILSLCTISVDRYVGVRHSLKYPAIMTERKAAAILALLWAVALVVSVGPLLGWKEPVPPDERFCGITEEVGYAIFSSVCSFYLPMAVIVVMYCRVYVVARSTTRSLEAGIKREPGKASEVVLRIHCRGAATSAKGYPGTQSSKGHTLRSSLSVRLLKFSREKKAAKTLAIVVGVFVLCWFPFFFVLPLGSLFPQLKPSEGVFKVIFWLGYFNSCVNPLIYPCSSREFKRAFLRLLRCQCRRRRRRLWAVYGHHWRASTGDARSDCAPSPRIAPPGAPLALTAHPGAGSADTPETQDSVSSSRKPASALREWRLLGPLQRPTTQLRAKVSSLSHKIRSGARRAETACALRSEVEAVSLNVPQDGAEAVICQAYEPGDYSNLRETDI
T3 sequence (P43140 whole entry): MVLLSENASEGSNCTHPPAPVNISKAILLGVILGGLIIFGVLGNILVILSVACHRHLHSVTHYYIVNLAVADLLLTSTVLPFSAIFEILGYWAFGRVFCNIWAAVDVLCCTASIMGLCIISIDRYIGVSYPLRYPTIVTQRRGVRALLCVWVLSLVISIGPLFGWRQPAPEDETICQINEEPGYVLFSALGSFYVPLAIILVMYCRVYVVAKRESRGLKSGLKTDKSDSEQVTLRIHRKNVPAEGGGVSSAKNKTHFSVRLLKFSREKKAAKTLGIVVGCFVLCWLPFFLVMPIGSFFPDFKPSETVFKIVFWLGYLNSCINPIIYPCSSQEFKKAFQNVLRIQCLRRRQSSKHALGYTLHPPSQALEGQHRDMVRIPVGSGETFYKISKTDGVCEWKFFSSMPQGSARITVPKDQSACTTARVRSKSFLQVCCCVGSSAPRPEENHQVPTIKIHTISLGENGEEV

[4] = target: D(2) dopamine receptor (Rattus norvegicus, UniProt P61169); assay: Binding affinity towards Dopamine receptor D2 in rat striatum using YM-09151-2 as a radioligand; format: tissue-based; procedure, shortened: as §1
D(2) dopamine receptor, sequence (P61169 whole entry): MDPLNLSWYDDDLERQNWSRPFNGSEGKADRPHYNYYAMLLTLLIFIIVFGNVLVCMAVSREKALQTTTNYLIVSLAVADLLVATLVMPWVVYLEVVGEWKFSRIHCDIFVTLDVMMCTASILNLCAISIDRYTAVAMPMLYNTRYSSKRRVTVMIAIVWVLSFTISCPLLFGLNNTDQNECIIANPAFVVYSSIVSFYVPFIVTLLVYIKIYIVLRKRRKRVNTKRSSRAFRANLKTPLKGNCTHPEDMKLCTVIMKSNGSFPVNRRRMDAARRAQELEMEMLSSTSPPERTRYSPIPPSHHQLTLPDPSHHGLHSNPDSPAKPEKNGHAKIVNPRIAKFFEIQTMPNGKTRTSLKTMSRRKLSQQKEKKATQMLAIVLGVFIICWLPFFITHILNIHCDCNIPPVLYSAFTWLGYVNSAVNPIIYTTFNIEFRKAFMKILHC

[5] = system: Rattus norvegicus; assay: Effective intraperitoneal dose in vivo in rat after 15 mins to induce lower lip retraction; format: functional; settings: ip, 0.25 h
Procedure, shortened: (§2)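 Observed in 10 min windows centred 15 and 60 min post-dose, 10 s each minute, scoring lower lip retraction present or absent (0–10).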

[6] = system: Rattus norvegicus; assay: Effective intraperitoneal dose in vivo in rat after 60 mins to induce lower lip retraction; format: functional; settings: ip, 1 h; procedure, shortened: as §2
[7] = system: Rattus norvegicus; assay: Induction of lower lip retraction in rat 60 min after administration, effective peroral dose determined in vivo; format: functional; settings: po, 1 h; procedure, shortened: as §2
[8] = organism: Rattus norvegicus; assay: Potency to produce a significant inhibition of immobility in the rat.; format: functional
Procedure, shortened: (§3)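 Rat forced swim, 5 min test 24 h after a 15 min pre-swim, with oral dose (10 mL/kg) 60 min before the test, n = 10 per dose. Significant response: immobility <138 s, a value seen in <5% of vehicle controls. ED50 by linear interpolation of % responders.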

[9] = organism: Rattus norvegicus; assay: Maximum inhibition of immobility in the rat.(Expressed as percentage of immobility observed in vehicle controls); format: functional
Procedure, shortened: (§4)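 Rat forced swim: 15 min pre-swim in 17 cm water at 25 °C, then 5 min test 24 h later with blind scoring of immobility. Oral dosing (10 mL/kg) 60 min before the test, n = 10 per dose. Inhibition is the difference in median immobility from vehicle controls, as % of the control median.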

[10] = organism: Rattus norvegicus; assay: Potency to produce a significant inhibition of immobility in rat; format: functional; procedure, shortened: as §3
[11] = organism: Rattus norvegicus; assay: Maximum inhibition of immobility in the rat (Expressed as percentage of immobility observed in vehicle controls); format: functional; procedure, shortened: as §4
[12] = system: Rattus norvegicus; assay: Effective dose in vivo in rat to induce lower lip retraction; format: functional; procedure, shortened: as §2
[13] = organism: Rattus norvegicus; assay: Potency to produce a significant inhibition of immobility in the rat; format: functional; procedure, shortened: as §3

| Compound | EC50 [1] [nM] | Ki [2] [nM] | Log Ki [3] | Ki [4] [nM] | ED50 [5] [mg/kg] | ED50 [6] [mg/kg] | ED50 [7] [mg/kg] | ED50 [8] [mg/kg] | Inhibition [9] [%] | ED50 [10] [mg/kg] | Inhibition [11] [%] | ED50 [12] [mg/kg] | ED50 [13] [mg/kg] |
| --- | --- | --- | --- | --- | --- | --- | --- | --- | --- | --- | --- | --- | --- |
| O=C(c1ccc(Cl)c(Cl)c1)N1CCC(F)(CNCc2cccc(-c3cccs3)n2)CC1 | 12 | 1.23 | -6.72 | 457 | 0.32 | 0.32 | 1.3 |  |  |  |  |  |  |
| Cc1ccc(C(=O)N2CCC(F)(CNCc3cccc(N(C)C)n3)CC2)cc1Cl | 5.75 | 0.269 | -6.86 | 129 | 0.08 | 0.08 | 0.32 |  |  |  |  |  |  |
| CN(C)c1cccc(CNCC2(F)CCN(C(=O)c3ccc(F)c(Cl)c3)CC2)n1 | 3.63 |  | -6.68 |  | 0.29 | 0.11 | 0.16 | 0.16 | >80 |  |  |  |  |
| O=C(c1ccc(F)c(Cl)c1)N1CCC(F)(CNCc2cccc(-c3ccco3)n2)CC1 | 3.47 |  | -6.12 |  | 0.08 | 0.11 | 0.32 |  |  | 0.09 | >80 |  |  |
| O=C(c1ccc(Cl)c(Cl)c1)N1CCC(F)(CNCc2cccc(-c3ccco3)n2)CC1 | 2.63 | 1.05 | -6.39 | 1200 | 0.16 | 0.23 | 0.32 |  |  |  |  |  |  |
| O=C(c1ccc(Cl)c(Cl)c1)N1CCC(F)(CNCc2cccc(-n3cccn3)n2)CC1 | 28.2 | 0.204 |  |  |  |  |  |  |  |  |  | 1.3 |  |
| O=C(c1ccc(Cl)c(Cl)c1)N1CCC(F)(CNCc2cccc(-c3cnco3)n2)CC1 | 8.91 | 0.468 | -5.9 | 2240 | 0.32 | 0.32 | 1.3 |  |  |  |  |  |  |
| CNc1nc(CNCC2(F)CCN(C(=O)c3ccc(F)c(Cl)c3)CC2)ccc1C | 2.14 |  |  |  | 0.02 |  | 0.08 |  | >80 |  |  |  | 0.05 |
| O=C(c1ccc(Cl)c(Cl)c1)N1CCC(F)(CNCc2cccc(-c3cc[nH]n3)n2)CC1 | 1.12 | 0.302 | -6.1 | 4070 | 0.32 | 0.32 | 1.3 |  |  |  |  |  |  |
| CN(C)CCCN1c2ccccc2CCc2ccccc21 [IMIPRAMINE] |  |  |  |  |  |  |  |  |  | 80 | 31 |  |  |

— ChEMBL document CHEMBL1132173, “Novel derivatives of 2-pyridinemethylamine as selective, potent, and orally active agonists at 5-HT1A receptors” (J Med Chem, 1999)
